From ChEMBL document CHEMBL4000163, “Pyrazole derived ultra-short antimicrobial peptidomimetics with potent anti-biofilm activity” (Eur J Med Chem, 2017)
Values after ≈ are worked out from the molar mass of the structure shown. Active and inactive are the calls of the source. The calls are words filed in the database; no cut-off is given here.

Legend:
Staphylococcus aureus [1] = test: Antimicrobial activity against Staphylococcus aureus KCTC 1621 in presence of MgCl2; type: functional
Outline: (§1)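 MIC by microdilution with 2 × 10⁶ CFU/ml S. aureus KCTC 1621 in LB medium supplemented with physiological salt: 150 mM NaCl, 1 mM MgCl₂ or 2.5 mM CaCl₂; growth inhibition endpoint as in the standard MIC assay.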

Staphylococcus aureus [2] = test: Induction of cytoplasmic membrane depolarization in Staphylococcus aureus KCTC 1621 assessed as loss of membrane potential after 1 hr by DiSC3(5) dye based fluorescence assay; type: functional
RAW264.7 [3] = test: Antiinflammatory activity in mouse RAW264.7 cells assessed as inhibition of LPS-induced TNFalpha mRNA expression at 16 ug/mL after 3 hrs by RT-PCR method; type: functional, cell-based
Outline: (§2)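 RAW264.7 cells plated at 5×10^5 cells/well and cultured overnight. They were stimulated with 20 ng/mL LPS, with or without peptide, in DMEM with 10% bovine serum, for 3 h (TNF-α) or 6 h (iNOS). Total RNA was reverse-transcribed with oligo(dT)15 primers and amplified for 30 cycles (annealing 55 °C). mRNA was analysed by PCR.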

[4] = Therapeutic index, ratio of MHC for sheep RBC to MIC for Staphylococcus epidermidis KCTC 1917
Staphylococcus aureus [5] = test: Antimicrobial activity against Staphylococcus aureus KCTC 1621 in presence of NaCl; type: functional; outline: as §1
RAW264.7 [6] = test: Antiinflammatory activity in mouse RAW264.7 cells assessed as inhibition of LPS-induced TNF-alpha production at 32 ug/mL preincubated with cells followed by LPS addition measured after 6 hrs by ELISA; type: functional
Outline: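 RAW264.7 cells seeded at 5 × 10⁴ cells/well, left overnight, then given peptide at 37 °C. Unbound peptide was washed off with PBS (five washes) before LPS (20 ng/mL) was added for 6 h at 37 °C. TNF-α in the samples was measured by mouse ELISA. Mean ± SEM of technical triplicates, one-way ANOVA with Bonferroni post-test.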

Staphylococcus aureus [7] = test: Antibacterial activity against methicillin resistant Staphylococcus aureus CCARM 3095 after 18 to 20 hrs by broth microdilution assay; type: functional; conditions: read-out: MIC100
Outline: (§3)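 Broth microdilution in 1% peptone: bacteria at 2 × 10⁶ CFU/mL mixed 1:1 with serial 2-fold peptide dilutions, 18-20 h at 37 °C; growth read as absorbance at 600 nm. MIC taken as lowest concentration giving 100% growth inhibition.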

Pseudomonas aeruginosa [8] = test: Potency index, ratio of melittin MIC100 to compound MIC100 for Pseudomonas aeruginosa KCTC 1637; type: functional
Staphylococcus aureus [9] = test: Potency index, ratio of melittin MIC100 to compound MIC100 for methicillin resistant Staphylococcus aureus CCARM 3095; type: functional
Pseudomonas aeruginosa [10] = test: Potency index, ratio of LL-37 MIC100 to compound MIC100 for Pseudomonas aeruginosa KCTC 1637; type: functional
Staphylococcus aureus [11] = test: Antibacterial activity against methicillin resistant Staphylococcus aureus CCARM 3089 after 18 to 20 hrs by broth microdilution assay; type: functional; conditions: read-out: MIC100; outline: as §3
RAW264.7 [12] = test: Antiinflammatory activity in mouse RAW264.7 cells assessed as inhibition of LPS-induced iNOS mRNA expression at 16 ug/mL after 6 hrs by RT-PCR method; type: functional, cell-based; outline: as §2
RAW264.7 [13] = test: Antiinflammatory activity in mouse RAW264.7 cells assessed as inhibition of LPS-induced nitric oxide production at 16 ug/mL after 24 hrs by Griess method; type: functional; conditions: RAW264.7, 24 h
Outline: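 RAW264.7 macrophages (5×10^5 cells/mL) stimulated with LPS (20 ng/mL), with or without peptide, for 24 h. Supernatants were mixed 1:1 with Griess reagent (1% sulfanilamide, 0.1% naphthylethylenediamine, 2% phosphoric acid) for 10 min at room temperature, read at 540 nm, and quantified against an NaNO₂ standard curve. Mean ± SEM of technical triplicates, ANOVA with Bonferroni post-test.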

Pseudomonas aeruginosa [14] = test: Antibacterial activity against multidrug-resistant Pseudomonas aeruginosa CCARM 2109 after 18 to 20 hrs by broth microdilution assay; type: functional; conditions: read-out: MIC100; outline: as §3
Enterococcus faecium = test: Potency index, ratio of melittin MIC100 to compound MIC100 for vancomycin-resistant Enterococcus faecium ATCC 51559; type: functional
RAW264.7 [15] = test: Cytotoxicity against mouse RAW264.7 cells up to 32 ug/mL after 2 days by MTT assay; type: cell-based; conditions: raw264.7, 48 h
Outline: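 Cells in DMEM with 10% FBS seeded at 2×10^4 cells/well and incubated 24 h at 37 °C, 5% CO₂. Serial 2-fold peptide dilutions were added for 2 days, then MTT for 4 h. Formazan was dissolved in 20% SDS/0.01 M HCl and read at 570 nm. Survival is expressed as a percentage of untreated cells.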

Staphylococcus aureus [16] = test: Potency index, ratio of LL-37 MIC100 to compound MIC100 for Staphylococcus aureus KCTC 1621; type: functional
Staphylococcus aureus [17] = test: Antimicrobial activity against Staphylococcus aureus KCTC 1621 incubated for 18 to 20 hrs by broth microdilution assay; type: functional; conditions: read-out: MIC100
Outline: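 Broth microdilution in 1% peptone. Inoculum was 2 × 10⁶ CFU/mL mixed 1:1 with serial 2-fold peptide dilutions and incubated 18–20 h at 37 °C. Growth was read as absorbance at 600 nm; MIC is the lowest peptide concentration giving 100% growth inhibition.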

Staphylococcus aureus [18] = test: Antibacterial activity against methicillin resistant Staphylococcus aureus CCARM 3090 after 18 to 20 hrs by broth microdilution assay; type: functional; conditions: read-out: MIC100; outline: as §3
Escherichia coli [19] = test: Antimicrobial activity against Escherichia coli KCTC 1682 in presence of MgCl2; type: functional
Outline: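 MIC in LB medium with added 150 mM NaCl, 1 mM MgCl₂ or 2.5 mM CaCl₂. Inoculum of 2 × 10⁶ CFU/mL with peptide. Otherwise as the broth microdilution MIC assay; MIC is the lowest concentration giving 100% growth inhibition.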

Escherichia coli [20] = test: Induction of inner membrane permeabilisation in Escherichia coli ML-35 assessed as ONPG hydrolysis up to 30 ug/ml by beta-galactosidase enzyme coupled spectrophotometric analysis; type: functional
Outline: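 E. coli ML-35 (constitutive cytoplasmic β-galactosidase, lactose permease-deficient) washed and resuspended to OD600 0.5 in 10 mM sodium phosphate pH 7.4, 100 mM NaCl, with 1.5 mM ONPG. o-Nitrophenol release tracked spectrophotometrically over time after peptide addition at various concentrations.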

Escherichia coli [21] = test: Antimicrobial activity against Escherichia coli KCTC 1682 assessed as disruption of bacterial cell membrane at 2 times MIC after 1 hr by transmission electron microscopy; type: functional
Outline: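 Bacteria at 2×10^7 CFU/mL in LB, washed three times in PBS. Peptide in PBS was added to a final 2 × MIC and incubated 1 h at 37 °C. Pelleted cells were resuspended in PBS, applied to glow-discharged carbon-film grids, negatively stained with 1% uranyl acetate for 1 min, and imaged by TEM at 120 kV.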

N=C(N)NCCC[C@H](NC(=O)c1nn(CCc2cccc3ccccc23)cc1NC(=O)[C@H](CCCNC(=N)N)NC(=O)c1nn(CCc2cccc3ccccc23)cc1N)C(N)=O
MIC (Staphylococcus aureus [1]): 8 µg/mL | Activity (Staphylococcus aureus [2]): Active | inhibition (RAW264.7 [3]): Active | TI [4]: 53.9 | MIC (Staphylococcus aureus [5]): 4 µg/mL | inhibition at 32 µg/mL (RAW264.7 [6]): > 50% | MIC (Staphylococcus aureus [7]): 4 µg/mL (≈ 4.67 µM) | Ratio (Pseudomonas aeruginosa [8]): 4 | Ratio (Staphylococcus aureus [9]): 2 - 4 | Ratio (Pseudomonas aeruginosa [10]): 8 | MIC (Staphylococcus aureus [11]): 8 µg/mL (≈ 9.35 µM) | inhibition (RAW264.7 [12]): Active | inhibition at 16 µg/mL (RAW264.7 [13]): > 85% | MIC (Pseudomonas aeruginosa [14]): 8 µg/mL (≈ 9.35 µM) | Ratio (Enterococcus faecium): 2 | Activity (RAW264.7 [15]): Non-Toxic | Ratio (Staphylococcus aureus [16]): 8 | MIC (Staphylococcus aureus [17]): 4 µg/mL (≈ 4.67 µM) | MIC (Staphylococcus aureus [18]): 8 µg/mL (≈ 9.35 µM) | MIC (Escherichia coli [19]): 32 µg/mL | Activity (Escherichia coli [20]): Active | Activity (Escherichia coli [21]): Active
